# Activity calls are given as the source filed them.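 How the source made its calls, unless noted: active means fluorescence slope after compound addition differing from the mean of all tested samples at 99.7% confidence, mostly higher but some lower; inactive means the rest.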
# Key:
# [1] = inhibitors of TNFa-induced NFkB p65 translocation, primary screen, imaging, HUVEC, MLSMR starter and 10KST1 sets (AID 438;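 active means inhibition above 20% together with a positive visual image hit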;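 further: compound added about 3h40 before a 20 min TNFalpha stimulation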;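 on inhibition: signal is the nuclear over cytoplasmic p65 intensity ratio per well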); details: HUVEC TNFa-induced p65 nuclear translocation; cell count: measured here: nuclei count (cytotoxicity indicator), at 2.08 µM; inhibition: at 2 µM, stronger effect = higher value, 0% TNFa-plus-vehicle, 100% no-TNFa wells
# [2] = inhibitors of mutant huntingtin aggregation, primary screen, imaging, exon1htt(103Q)mCFP cells, high-content imaging (AID 483;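 active means visual image review flags a hit and inhibition of aggregation exceeds 20%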;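 further: compound exposure lasted 3 days before fixation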;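 on nuclei count: percent of the per-plate median nuclei count of sample wells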); details: exon1htt(103Q)mCFP cell line, aggregate imaging, at 2 µM; inhibition of aggregation: stronger effect = higher value; nuclei count: measured here: cell count, toxicity
# [3] = inhibitors of E-selectin induction by TNFa, primary screen, imaging, HUVEC, immunofluorescence, MLSMR starter and 10KST1 sets (AID 487;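 active means visually confirmed hit in the image check and inhibition above 20%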;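 on inhibition: signal is fraction of cell area covered by stained E-selectin grains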;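 on nuclei count: 100% = median nuclei count of all wells on the same plate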); details: HUVEC TNFalpha-induced E-selectin immunofluorescence imaging, at 2 µM; inhibition: stronger effect = higher value; nuclei count: measured here: cell number, toxicity
# [4] = molecular target: Voltage-gated potassium channel subunit beta-2 (Rattus norvegicus) (UniProt P62483); test: KvBeta enzyme negative modulators, primary screen, biochemical, NADPH fluorescence (AID 622;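 active means fluorescence slope higher than the sample average by over 3 SD, cut at about -0.22 in these data, passing the limit was not always enough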;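 further: slope of raw intensity against log time taken from 70 to 1610 s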); details: recombinant KvBeta, 4-cyanobenzaldehyde reduction, at 10 µM, stronger effect = higher value
# [5] = molecular target: Voltage-gated potassium channel subunit beta-2 (Rattus norvegicus) (UniProt P62483); test: KvBeta positive modulators, primary screen, biochemical, NADPH fluorescence (AID 623;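 active means NADPH fluorescence slope more negative than the mean of all samples by about 3 SD, 99.7% confidence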;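 further: fluorescence intensity change per second fitted from 20 to 320 s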); details: Recombinant KvBeta, NADPH fluorescence decrease slope, 10 min; at 10 µM; stronger effect = lower value
# [6] = molecular target: Muscarinic acetylcholine receptor M4 (Homo sapiens) (UniProt P08173); test: compounds altering M4/GIRK thallium flux, either direction, primary screen, M4 allosteric agonist project, cell-based, HEK293 M4/GIRK, BTC-AM (AID 625); details: at 10 µM, actives lie on both sides;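 further: thallium influx through GIRK channels coupled to M4 in HEK293 cells with BTC-AM dye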
# Procedure, shortened: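 Material: M4/GIRK1/GIRK2 stable HEK293 cell line. Medium: pH 7.3 thallium assay buffer. Dosing: single compound concentration, 10 µM final. Schedule: 1 h dye loading, 2 min kinetic read. Measured by: kinetic fluorescence with BTC-AM dye. Read-out: post-addition slope, 15–24 s, of baseline-normalized fluorescence. Benchmarks: carbachol and DMSO controls.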
# [7] = inhibitors of Sendai virus-induced IRF3 signaling, primary screen, TLR/RLR signaling modifier project, cell-based, Sendai virus stimulus, luciferase, 10K MLSCN set (AID 602276;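 active means inhibition at or above 50% at 10 µM; inactive means inhibition below 50%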;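 further: firefly luciferase from ISG56 promoter only with Renilla not read in this screen; 0% = Sendai virus plus DMSO and 100% = medium plus DMSO without virus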); details: HEK293 RL24 IRF3 luciferase reporter, at 10 µM, stronger effect = higher value
# [8] = inhibitors of poly I:C-induced TLR3 signaling, primary screen, cell-based, poly I:C stimulus, luciferase, 10K MLSCN set (AID 602277;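 active means inhibition of the reporter signal at or above 50%; inactive means inhibition below 50%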); details: HEK293-TLR3 RL24 IRF3 luciferase reporter, at 10 µM, stronger effect = higher value
# Sequence of Muscarinic acetylcholine receptor M4 (Homo sapiens) (P08173 whole entry, looked up): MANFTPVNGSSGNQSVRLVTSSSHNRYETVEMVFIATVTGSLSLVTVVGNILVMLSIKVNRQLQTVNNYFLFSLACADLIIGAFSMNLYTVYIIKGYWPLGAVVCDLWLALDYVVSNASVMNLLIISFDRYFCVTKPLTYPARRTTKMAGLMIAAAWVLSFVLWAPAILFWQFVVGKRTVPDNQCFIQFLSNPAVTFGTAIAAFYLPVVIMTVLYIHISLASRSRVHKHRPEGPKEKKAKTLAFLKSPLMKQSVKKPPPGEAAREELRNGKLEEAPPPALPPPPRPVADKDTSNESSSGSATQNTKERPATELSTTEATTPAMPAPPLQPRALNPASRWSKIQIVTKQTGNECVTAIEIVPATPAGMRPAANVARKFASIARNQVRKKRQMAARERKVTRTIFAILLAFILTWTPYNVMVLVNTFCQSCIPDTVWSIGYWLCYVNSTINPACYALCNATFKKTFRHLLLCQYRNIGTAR
# Sequence of Voltage-gated potassium channel subunit beta-2 (Rattus norvegicus) (P62483 whole entry, looked up): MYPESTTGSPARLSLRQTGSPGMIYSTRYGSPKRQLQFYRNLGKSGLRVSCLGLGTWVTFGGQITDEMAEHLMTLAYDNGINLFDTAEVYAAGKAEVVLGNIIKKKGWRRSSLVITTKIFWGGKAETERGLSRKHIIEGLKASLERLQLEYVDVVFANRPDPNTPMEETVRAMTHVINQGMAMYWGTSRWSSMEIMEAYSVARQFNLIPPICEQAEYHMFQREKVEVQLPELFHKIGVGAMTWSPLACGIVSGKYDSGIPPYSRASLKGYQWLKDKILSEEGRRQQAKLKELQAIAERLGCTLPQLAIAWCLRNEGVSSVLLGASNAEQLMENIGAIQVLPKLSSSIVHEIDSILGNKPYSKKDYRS
Structure (SMILES),cell count [1],inhibition [1],inhibition of aggregation [2],nuclei count [2] [%],inhibition [3],nuclei count [3] [%],fluorescence slope [4],NADPH fluorescence slope [5],fluorescence slope [6],inhibition [7],inhibition [8]
CC1CC(C)CN(CCCNC(=O)COc2cc(=O)n(C)c3ccccc23)C1 (centres undefined),347,3.3% (inactive),-17.3% (inactive),99,-10.4% (inactive),122,-0.408 (inactive),-7e-05 (inactive),0.00505 (inactive),11.3% (inactive),36.3% (inactive)
CCn1c2ccccc2c2cc(NC(=O)CSc3nnc(C4CC4)n3Cc3ccco3)ccc21,488,6.3% (inactive),2.5% (inactive),94.6,36.4% (inactive),94.6,-0.461 (inactive),2.1e-05 (inactive),0.00526 (inactive),12.7% (inactive),17.6% (inactive)
COC(=O)c1ccc(-c2ccc(CNCC(O)c3ccccc3)o2)cc1 (centres undefined),400,3.2% (inactive),-6% (inactive),111,-27.1% (inactive),115,-0.313 (inactive),-1.1e-05 (inactive),0.00598 (inactive),13.2% (inactive),13.8% (inactive)
CCn1cc(C(=O)N2CCCC2)c(=O)c2cc(S(=O)(=O)N3CCOCC3)ccc21,542,-1% (inactive),-13.1% (inactive),100,14.8% (inactive),113,-0.427 (inactive),-7.4e-05 (inactive),0.00706 (inactive),1.49% (inactive),12.8% (inactive)
COc1cccc(OCCOCCN(C)CCO)c1,313,1.5% (inactive),19.1% (inactive),85.9,41.3% (inactive),88.1,-0.532 (inactive),-2.5e-05 (inactive),0.00575 (inactive),-3.56% (inactive),14.6% (inactive)
COc1cccc(OC)c1C(=O)Nc1ccccc1N1CCCC1,417,-3.4% (inactive),3.7% (inactive),92.9,4.8% (inactive),118,-0.474 (inactive),-5.8e-05 (inactive),0.00391 (inactive),15.4% (inactive),8.75% (inactive)
Cc1noc(C)c1COc1cccc(C(=O)Oc2ccc3c(c2)OCO3)c1,329,-9.6% (inactive),4.3% (inactive),80.2,1.2% (inactive),100,-0.567 (inactive),-2.5e-05 (inactive),0.00685 (inactive),8.11% (inactive),15.8% (inactive)
CN(C)C(=O)C12CCC(C)(c3nc4ccccc4nc31)C2(C)C (centres undefined),504,-6.5% (inactive),-24% (inactive),97,-59.3% (inactive),112,-0.492 (inactive),-2e-05 (inactive),0.00404 (inactive),-7.12% (inactive),-15.4% (inactive)
CCCCn1cnc2c(cnn2-c2ccc(Cl)cc2)c1=O,342,-16.3% (inactive),-4.9% (inactive),102,-72% (inactive),103,-0.531 (inactive),-2.1e-05 (inactive),0.00515 (inactive),-48.5% (inactive),-141% (inactive)
CC1=CC=CC2=NC(=O)CC(C)(C(=O)N(CC(=O)NC(C)C)C3CCCC3)N12 (centres undefined),668,-4.9% (inactive),-31.9% (inactive),107,71.9% (active),102,-0.405 (inactive),6.3e-05 (inactive),0.00619 (inactive),4.96% (inactive),6.2% (inactive)
Cn1c(=O)c2c(nc(NCCc3ccccc3)n2CC(=O)NCCc2ccccc2)n(C)c1=O,339,2.5% (inactive),6.2% (inactive),94.2,-86.4% (inactive),105,-0.575 (inactive),2.8e-06 (inactive),0.00514 (inactive),30.2% (inactive),31.9% (inactive)
O=C(Nc1nccs1)c1ccc(Cl)c(S(=O)(=O)N2CCCCC2)c1,355,1.3% (inactive),30.8% (active),109,-4.7% (inactive),117,-0.311 (inactive),-3.8e-05 (inactive),0.00573 (inactive),8.7% (inactive),7.95% (inactive)
CCn1nnc(-c2ccccc2NC(=O)c2ccc(-n3cnnn3)cc2)n1,333,-2.5% (inactive),-19% (inactive),97.1,1.4% (inactive),90.6,-0.5 (inactive),-0.000135 (inactive),0.00365 (inactive),15.3% (inactive),15.5% (inactive)
Cc1ccccc1Cn1nc(C)c(NC(=O)c2noc3c2CCCC3)c1C,191,-1.3% (inactive),7.3% (inactive),101,-13.5% (inactive),120,-0.571 (inactive),-2.7e-05 (inactive),0.00499 (inactive),-24.6% (inactive),-32% (inactive)

# From PubChem BioAssay
